Like-named read-outs stand apart in the source and are kept apart here.
What was measured:
PSMA = PSMA (Homo sapiens, UniProt Q04609); test: NAALADase assay; type: biochemical
[1] = Electronic / fluorescence properties; type: physicochemical
Summary of the method: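 Test compound (Re tricarbonyl complex) dissolved in ethylene glycol, measured under air or after argon purging. […] Lifetime was measured by a frequency-domain method with 370 nm LED excitation and 540–600 nm bandpass collection. Quantum yield was obtained by the optically dilute method against aerated aqueous [Ru(bpy)3]Cl2 (φ = 0.028, excitation 455 nm).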

PSMA+ PC3 PIP cells = test: In vitro fluorescence microscopy in PC3 PIP and PC3 flu cells; type: cell-based, human; details: excitation 494 nm, emission 628 nm
Summary of the method: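 PC3 PIP and PC3 flu cells (10000 per well) were attached overnight at 37 °C in 5% CO2. […] Wells were washed with warm medium for 30 s, mounted, dried 20 min, held overnight at 4 °C, then imaged.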

[2] = LNCaP cell extracts, Cheng–Prusoff conversion

PSMA, sequence (Q04609 whole entry): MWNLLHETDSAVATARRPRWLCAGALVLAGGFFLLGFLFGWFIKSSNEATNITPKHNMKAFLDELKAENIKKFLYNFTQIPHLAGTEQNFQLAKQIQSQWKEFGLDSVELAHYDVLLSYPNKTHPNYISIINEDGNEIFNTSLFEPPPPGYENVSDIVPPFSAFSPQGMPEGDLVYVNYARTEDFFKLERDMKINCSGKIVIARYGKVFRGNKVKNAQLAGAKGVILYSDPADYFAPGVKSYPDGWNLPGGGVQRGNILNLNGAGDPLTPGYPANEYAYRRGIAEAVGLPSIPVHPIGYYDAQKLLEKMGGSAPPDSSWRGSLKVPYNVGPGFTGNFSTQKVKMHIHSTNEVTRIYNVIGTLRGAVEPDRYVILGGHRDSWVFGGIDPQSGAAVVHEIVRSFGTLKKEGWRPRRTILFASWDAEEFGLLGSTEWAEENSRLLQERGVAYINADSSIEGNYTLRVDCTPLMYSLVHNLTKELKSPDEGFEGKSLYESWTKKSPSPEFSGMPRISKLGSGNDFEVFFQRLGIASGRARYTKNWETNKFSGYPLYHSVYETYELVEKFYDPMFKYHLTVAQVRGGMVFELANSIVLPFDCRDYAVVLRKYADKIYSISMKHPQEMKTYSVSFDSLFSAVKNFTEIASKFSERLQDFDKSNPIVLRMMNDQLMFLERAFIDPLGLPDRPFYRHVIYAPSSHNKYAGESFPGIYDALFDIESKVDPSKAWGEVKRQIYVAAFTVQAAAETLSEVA

`O=C(O)CCC(NC(=O)NC(CCCCNC(=O)CCCCCCC(=O)NC(CCCCN(Cc1ccccn1)Cc1ccccn1)C(=O)O)C(=O)O)C(=O)O` (centres unmarked) [Compound L1, 2-[3-(5-{7-[5-(Bis-pyridin-2-ylmethyl-amino)-1-carboxy-pentylcarbamoyl]-heptanoylamino}-1-carboxy-pentyl)-ureido]-pentanedioic Acid] gave a Ki (PSMA) of 15.2 nM.

Work on `O=C(O)CCC(NC(=O)NC(CCCCNC(=O)CCCCCCC(=O)NC(CCCCN(Cc1ccc2ccccc2n1)Cc1ccc2ccccc2n1)C(=O)O)C(=O)O)C(=O)O` (centres unmarked) [Compound L2, 2-[3-(5-{7-[5-(Bis-quinolin-2-ylmethyl-amino)-1-carboxy-pentylcarbamoyl]-heptanoylamino}-1-carboxy-pentyl)-ureido]-pentanedioic acid] yielded a Ki (PSMA; [2]) of 0.17 nM.

In the case of `O=C(O)CCC(NC(=O)NC(CCCCNC(=O)CCCCCCCN(Cc1ccccn1)Cc1ccccn1)C(=O)O)C(=O)O` (centres unmarked) [Compound L5, 2-(3-{5-[8-(Bis-pyridin-2-ylmethyl-amino)-octanoylamino]-1-carboxy-pentyl}-ureido)-pentanedioic Acid], the “PSMA inhibitory activity (in words)” value (PSMA) is reported as “low nanomolar”.

For `O=C(O)CCC(NC(=O)NC(CCCCNC(=O)CCCCCCC(=O)NC(CCCCN(Cc1ccccn1)Cc1ccccn1)C(=O)O)C(=O)O)C(=O)O.[Br-].[C-]#[O+].[C-]#[O+].[C-]#[O+].[Re+]` (stereo not drawn) [ReL1, Tricarbonyl (2-[3-(5-{7-[5-(bis-pyridin-2-ylmethyl-amino)-1-carboxy-pentylcarbamoyl]-heptanoylamino}-1-carboxy-pentyl)-ureido]-pentanedioic acid) rhenium bromide], the Ki (PSMA; [2]) was 10.8 nM.

With `O=C(O)CCC(NC(=O)NC(CCCCNC(=O)CCCCCCC(=O)NC(CCCCN(Cc1ccc2ccccc2n1)Cc1ccc2ccccc2n1)C(=O)O)C(=O)O)C(=O)O.[Br-].[C-]#[O+].[C-]#[O+].[C-]#[O+].[Re+]` (stereo not drawn) [ReL2, Tricarbonyl(2-[3-(5-{7-[5-(bis-quinolin-2-ylmethyl-amino)-1-carboxy-pentylcarbamoyl]-heptanoylamino}-1-carboxy-pentyl)-ureido]-pentanedioic acid) rhenium bromide] the extinction coefficient ([1]; at 321 nm) was 17200 M⁻¹, the absorbance maximum ([1]; electronic spectrum) was 321 nm and the fluorescence quantum yield ([1]; ethylene glycol under argon) was 0.018. The fluorescence emission ([1]; excitation at 321 nm) was 550 nm, the fluorescence lifetime ([1]; λem = 550 nm, ethylene glycol under argon) was 11.8 μs and the “fluorescent signal in live cells (internalization)” value (PSMA+ PC3 PIP cells) was “weak but observable fluorescent signal”. For the same molecule, the Ki (PSMA; [2]) was 0.5 nM and the “PSMA inhibitory activity, fold higher than ReL1” value (PSMA; relative to ReL1) was 20 fold.

Molecule `O=C(O)CCC(NC(=O)NC(CCCCNC(=O)CCCCCCC(=O)NCCCCC(C(=O)O)N(Cc1ccccn1)Cc1ccccn1)C(=O)O)C(=O)O.[Br-].[C-]#[O+].[C-]#[O+].[C-]#[O+].[Re+]` (stereo not drawn) [ReL3, Tricarbonyl(2-[3-(5-{7-[5-(bis-pyridin-2-ylmethyl-amino)-5-carboxy-pentylcarbamoyl]-heptanoylamino}-1-carboxy-pentyl)-ureido]-pentanedioic acid)rehenium bromide] has a Ki (PSMA; [2]) of 10.3 nM.

With `O=C(O)CCC(NC(=O)NC(CCCCNC(=O)CCCCCCCN(Cc1ccccn1)Cc1ccccn1)C(=O)O)C(=O)O.[Br-].[C-]#[O+].[C-]#[O+].[C-]#[O+].[Re+]` (stereo not drawn) [ReL5, Tricarbonyl(2-(3-{5-[8-(bis-pyridin-2-ylmethyl-amino)-octanoylamino]-1-carboxy-pentyl}-ureido)-pentanedioic acid)rhenium bromide] the Ki (PSMA; [2]) was 0.91 nM.

In the case of `O=C(O)CCC(NC(=O)NC(CCCCN(Cc1ccccn1)Cc1ccccn1)C(=O)O)C(=O)O.[Br-].[C-]#[O+].[C-]#[O+].[C-]#[O+].[Re+]` (stereo not drawn) [ReL6, Tricarbonyl(2-{3-[5-(bis-pyridin-2-ylmethyl-amino)-1-carboxy-pentyl]-ureido}-pentanedioic acid)rhenium bromide], the “PSMA inhibitory activity (in words)” value (PSMA) is reported as “very low PSMA inhibitory activity, the lowest in the entire series” and the Ki (PSMA; [2]) is reported as 200 nM.

Molecule `O=C(O)CCC(NC(=O)NC(CCCCNC(=O)CCCCCCC(=O)NCCCCCCN(Cc1ccccn1)Cc1ccccn1)C(=O)O)C(=O)O.[Br-].[C-]#[O+].[C-]#[O+].[C-]#[O+].[Re+]` (stereo not drawn) [ReL7, Tricarbonyl(2-[3-(5-{7-[6-(Bis-pyridin-2-ylmethyl-amino)-hexylcarbamoyl]-heptanoylamino}-1-carboxy-pentyl)-ureido]-pentanedioic acid)rhenium bromide] has a Ki (PSMA; [2]) of 2.06 nM.

— publication PMC3336105 (Journal of Medicinal Chemistry, 2008)
